In data set [1] the test system is Rattus norvegicus. In words: Hypoglycemic activity in rat at 40 to 937.5 mg/kg, iv measured after 3 hrs by GOD-Perid method. Format: functional, organism-based. Put shortly: (§1)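 Female rats in the fed state were injected iv with the Na salt dissolved in 0.9% saline at four graded doses. Blood samples were taken at 1 and 3 h, and glucose was determined enzymatically by the GOD-Perid method. Effects were expressed relative to the control group (percent control value).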

Data set [2] deals with Rattus norvegicus. In words: Hypoglycemic activity in iv dosed rat measured after 1 hr by GOD-Perid method. Format: functional. Put shortly:
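Fed female rats received the compound iv as its Na salt in 0.9% saline at four doses. Blood was sampled 1 h post-injection and glucose measured enzymatically (GOD-Perid). Changes were expressed as percent of the control group, and linear dose-response curves were fitted. ED50 is the dose for 50% reduction of the mean control value, with 95% confidence limits.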

For data set [3], the system named is Rattus norvegicus. In words: Toxicity in rat assessed as suvival at 937.5 mg/kg, iv. Type of data set: organism-based. Further details: dose 937.5 mg/kg, route intravenous. The conditions noted are these: in vivo. In short, it runs like this: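 Survival was recorded in fed female rats after iv injection of the Na salt in 0.9% saline as the top dose of a four-dose series. Blood glucose was sampled at 1 and 3 h.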

In data set [4] the test system is Rattus norvegicus. In words: Hypoglycemic activity in rat at 20 to 375 mg/kg, iv measured after 3 hrs by GOD-Perid method. Format: functional, organism-based. Put shortly:
as §1

Data set [5] relates to Rattus norvegicus. In words: Hypoglycemic activity in rat at 9.6 to 150 mg/kg, iv measured after 3 hrs by GOD-Perid method. Type of data set: functional, organism-based. Put shortly:
as §1

The subject of data set [6] is Rattus norvegicus. In words: Hypoglycemic activity in rat at 0.0064 to 0.1 mg/kg, iv measured after 3 hrs by GOD-Perid method. Format: functional, organism-based. In short, it runs like this:
as §1

For data set [7], the system named is Rattus norvegicus. In words: Hypoglycemic activity in rat at 0.16 to 2.5 mg/kg, iv measured after 3 hrs by GOD-Perid method. Format: functional, organism-based. Put shortly: as §1

Activity calls are given as the source filed them. The rule behind the calls is not given here.

Consider `COc1ccc(F)cc1[C@@H](C)NC(=O)Cc1ccc(C(=O)O)cc1`, for which the result in the data set on Rattus norvegicus [1] was inactive. The 50% effect level in the data set on Rattus norvegicus [2] (ED50) was put at a dose of 1180 mg/kg. Also, the Activity entry in the data set with Rattus norvegicus [3] was “Toxic”.

For the molecule `COc1ccc(F)cc1[C@H](C)NC(=O)Cc1ccc(C(=O)O)cc1`, the result in the data set on Rattus norvegicus [4] was inactive. In the data set with Rattus norvegicus [2], the ED50 (usually the dose at which the effect has come halfway, by size or by number of responders) was 63.9 mg/kg.

Consider `COCCOc1cnc(NS(=O)(=O)c2ccccc2)nc1` [GLYMIDINE], for which the result in the data set with Rattus norvegicus [5] was inactive. The molecule also displayed an ED50 with Rattus norvegicus [2] of 69.7 mg/kg.

On to `COc1ccc(F)cc1[C@H](C)NC(=O)Cc1ccc(S(=O)(=O)Nc2ncc(CC(C)C)cn2)cc1` [GLIFLUMIDE], for which, in the data set on Rattus norvegicus [6], the result was inactive. The molecule further showed a median effective dose (ED50) with Rattus norvegicus [2] of 0.02 mg/kg.

Take `COc1ccc(F)cc1[C@@H](C)NC(=O)Cc1ccc(S(=O)(=O)Nc2ncc(CC(C)C)cn2)cc1`: the outcome in the data set with Rattus norvegicus [7] was inactive. In the data set with Rattus norvegicus [2], this molecule gave a 50% effective dose (ED50) of 0.81 mg/kg.

For the origin of these results see ChEMBL document CHEMBL3228029, “Blood glucose lowering sulfonamides with asymmetric carbon atoms. 3. Related N-substituted carbamoylbenzoic acids” (J Med Chem, 1979).
